95 compounds from PubChem BioAssay AID504382 (The Scripps Research Institute Molecular Screening Center, 2011) can be followed below.

Each structure is given as a SMILES string. Among all 2,500 compounds or so, about 460 (18%) were called active. A selection follows. Unmarked numbers belong to inactive results.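 How the source made its calls: active means mean activation above a cutoff of low control average plus 3 SD from the earlier screen (cut at about 12% in these data); inactive means the rest.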

The assay can be described thus: IANBD-channel fluorescence artefacts in buffer – biochemical, artefact control for cardiac RTF calcium sensitizer project, confirmation (AID 504382). To be noted: IANBD fluorescence interference counterscreen, EC20 Ca2+, at 7.2 µM, active compounds read high, scaled: EC20 calcium 0, EC100 calcium 100. The procedure, abridged: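 timing = compound incubation 15 min at 25 °C before fluorescence reading | technique = fluorescence at 480 nm excitation, 540 nm emission | evaluation = interference relative to controls | replication = triplicate wells per compound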
As to `COc1cc(OC)cc(C(=O)NCC(=O)OC2CCOC2=O)c1` (stereo not given), the fluorescence artifact activation is 6.1%.

As to `Cc1cccc(C)c1OCC(C)N` (stereo not given), the fluorescence artifact activation is 4.83%.

As to `CC1CN/C(=C\C(=O)c2ccc(Br)cc2)C(=O)N1` (stereo not given), the fluorescence artifact activation is -0.09%.

Consider `COc1cccc(S(=O)(=O)Nc2cccc(C(=O)N3CCCCCC3)c2)c1`, for which the fluorescence artifact activation was 0.03%.

As for `CCOc1ccccc1N(CC(=O)Nc1ccc(OC)c(OC)c1)S(=O)(=O)c1ccccc1`, the fluorescence artifact activation is 0.04%.

`CN(C)c1ccc(/C=C2\SC(=O)N(CC(O)Cn3c4ccccc4c4ccccc43)C2=O)cc1` (stereo not given): the fluorescence artifact activation was 5.59%.

For the compound `CC1CC(C)CN(CCOCCSc2ccccc2)C1` (stereo not given), the fluorescence artifact activation was 28.4% (active).

Take `Cc1ccc(-c2nc3ncccn3c2Nc2ccc3c(c2)OCCO3)o1`: the fluorescence artifact activation is 73.3% (active).

As for `CCC1SC(=Nc2cccc(C)c2)NC1=O` (stereo not given), the fluorescence artifact activation was 50% (active).

Take `CCC(=O)Nc1nc2c(c(=O)[nH]1)CCCC2`: the fluorescence artifact activation is 0.02%.

For the compound `CSc1nc2c(c(=O)[nH]c(=O)n2C)n1CCCc1ccccc1`, the fluorescence artifact activation was 0.1%.

Consider `CCCCNC(=O)COC(=O)c1c2c(nc3ccccc13)/C(=C\c1cccs1)CC2`, for which the fluorescence artifact activation was 1.6%.

Take `CCN(CC)c1ccc(/C=C2\C(=N)N3N=C(CC(=O)N4CCOCC4)SC3=NC2=O)cc1`: the fluorescence artifact activation was 0.25%.

Turning to `CSCC(O)Cn1ncc2ccccc2c1=O` (stereo not given), the fluorescence artifact activation is -0.02%.

Regarding `CC(=O)c1ccc2noc(-c3ccc(C)cc3)c2c1`, the fluorescence artifact activation was 0.23%.

As to `Cc1ccc(C(=O)NCC(=O)OCC(=O)N(CC(C)C)c2c(N)n(Cc3ccccc3)c(=O)[nH]c2=O)cc1`, the fluorescence artifact activation is 0.05%.

Consider `O=C(N/N=C/c1sc(N2CCOCC2)nc1-c1ccccc1)c1cccc(S(=O)(=O)N2CCCC2)c1`, for which the fluorescence artifact activation was 0%.

Turning to `O=C1S/C(=C\c2ccc(N3CCOCC3)o2)C(=O)N1Cc1ccc(F)cc1`, the fluorescence artifact activation was -0.07%.

Turning to `Cc1cc(C)c(/C=C2\C(=O)Nc3ccccc32)[nH]1`, the fluorescence artifact activation was 4.55%.

Regarding `COC(=O)c1ccc2c(c1)NC1=C(C(=O)CC(C)(C)C1)C(c1ccncc1)N2` (stereo not given), the fluorescence artifact activation was 0.26%.

For `Cc1ccccc1Nc1nnc(SCC(=O)c2cc3ccccc3o2)s1`, the fluorescence artifact activation is -0.07%.

Take `COc1ccc(S(=O)(=O)N(CC(C)C)C2CCS(=O)(=O)C2)cc1OC` (stereo not given): the fluorescence artifact activation was 2.69%.

Take `CCC12CN3CCN(CC(C3)/C1=N\NC(=O)Nc1ccccc1)C2`: the fluorescence artifact activation was -0.04%.

`Cc1ccc(/C=C2/NC(=O)N(Cc3ccccc3)C2=O)s1`: the fluorescence artifact activation was 0.01%.

Regarding `CCOC(=O)c1c(=O)n(O)c2ccc(OC)cc2[n+]1[O-]`, the fluorescence artifact activation is 0.13%.

As for `Cc1nnc(N2CCOCC2)c2nn(-c3cccc(Cl)c3)c(C)c12`, the fluorescence artifact activation was 0.16%.

Turning to `COc1ccc(CNc2nn[nH]n2)cc1OC`, the fluorescence artifact activation is 2.6%.

`O=C(Oc1cc2oc(=O)c3c(c2cc1Cl)CCCC3)c1cccs1`: the fluorescence artifact activation was 0.11%.

For `O=C1CCNc2ccc(-c3ccccc3)cc21`, the fluorescence artifact activation is 0.1%.

`CCOc1ccc(S(=O)(=O)n2ccnc2)c2ccccc12`: the fluorescence artifact activation is 2.67%.

`O=C1c2ccccc2C(=O)N1CC1=NCCc2ccccc21`: the fluorescence artifact activation is 0.03%.

For `COc1ccccc1N1CCN(C(=O)c2ccc(Cn3c(=O)[nH]c4ccsc4c3=O)cc2)CC1`, the fluorescence artifact activation was 51.1% (active).

As for `COc1ccc(N(C)S(=O)(=O)c2ccc(Cl)c(C(=O)NCCc3ccc(Cl)cc3)c2)cc1`, the fluorescence artifact activation was 35.3% (active).

Turning to `CCCOc1cc(N(CC)CC)ccc1/C=C(/C#N)c1nc2ccc(C)cc2[nH]1`, the fluorescence artifact activation is 12.4% (active).

On to `COC(=O)c1sc(N2C(=O)C(O)=C(C(=O)c3ccc(C)o3)C2c2ccc(F)cc2)nc1C` (stereo not given), for which the fluorescence artifact activation was 7.6%.

`CCOC(=O)Cc1csc(NC(=O)c2sc3nc4cc(C)ccc4cc3c2N)n1`: the fluorescence artifact activation is 19% (active).

Consider `O=C(N/N=C/c1cc(Cl)cc(Cl)c1O)c1ccncc1`, for which the fluorescence artifact activation was 2.37%.

For the compound `O=C(NCC1CCCO1)c1cccc2c1C(=O)c1ccc(N3CCC(Cc4ccccc4)CC3)cc1S2(=O)=O` (stereo not given), the fluorescence artifact activation was 0.63%.

For `O=C(CN1CCN(c2ccccc2F)CC1)NCc1ccc(Cl)cc1`, the fluorescence artifact activation was 0.16%.

Turning to `O=C(c1ccc([N+](=O)[O-])cc1[N+](=O)[O-])n1cnc2ccccc21`, the fluorescence artifact activation is -0.09%.

For the compound `O=C(CSc1nc2ncc(Br)cc2[nH]1)c1cccc([N+](=O)[O-])c1`, the fluorescence artifact activation was 3.54%.

With `O=[n+]1c2c(n([O-])c3cc(F)c(N4CCCC4)cc31)CCCC2`, the fluorescence artifact activation was 50.2% (active).

Take `COc1ccc(S(=O)(=O)Nc2cc(C)on2)cc1`: the fluorescence artifact activation is 26.7% (active).

With `O=C(NCc1ccco1)c1cc(-c2cccc(Cl)c2)on1`, the fluorescence artifact activation was 0.3%.

With `CCOC(=O)/C(C#N)=C/c1ccc(N2CCN(Cc3ccccc3)CC2)cc1`, the fluorescence artifact activation is 82.2% (active).

Turning to `O=C(CSC1CC(=O)N(c2ccc(C(=O)O)cc2)C1=O)Nc1ccc2ccccc2c1` (stereo not given), the fluorescence artifact activation was 0.06%.

Take `CCOC(=O)c1c(NC(=O)c2ccno2)c2cc([N+](=O)[O-])ccc2n1C`: the fluorescence artifact activation is 0%.

On to `O=C(c1ccccn1)N(Cc1cccs1)C1(C(=O)NC2CCCCC2)CCCCC1`, for which the fluorescence artifact activation is 0.12%.

`CCn1nc(-c2ccccc2)c2nc3ccccc3nc21`: the fluorescence artifact activation was 4.1%.

As to `CCN(CC)c1ccc2cc(C(=O)Nc3ccccn3)c(=O)oc2c1`, the fluorescence artifact activation is -0.06%.

As to `CC(C)(C)NCc1cc(Cl)ccc1OCc1cccs1`, the fluorescence artifact activation was 13.9% (active).

In the case of `CSCCC(NC(=O)c1ccccc1Cl)C(=O)N1CCC1` (stereo not given), the fluorescence artifact activation was -0.06%.

As to `Cn1ncc2c(O/N=C(\N)c3ccc(C(F)(F)F)cc3)ncnc21`, the fluorescence artifact activation was 18.5% (active).

As for `O=c1[nH]c2ccccc2nc1/C=C/c1ccc(F)cc1`, the fluorescence artifact activation is 0.04%.

For the compound `O=C(c1ccccc1C(=O)N1CCN(c2ccccc2)CC1)N1CCN(c2ccccc2)CC1`, the fluorescence artifact activation was -0.08%.

As to `CN(C)c1ccc(/C=C(/C#N)C(=O)Nc2nc3c(s2)CCN(Cc2ccccc2)C3)cc1`, the fluorescence artifact activation is 0.06%.

Consider `Nc1ccn([C@H]2C[C@H](O)[C@@H](CO)O2)c(=O)n1`, for which the fluorescence artifact activation is 0.1%.

`O=C(c1ccccc1)[C@@H]1[C@@H]2C(=O)N(c3ccc(F)cc3)C(=O)[C@@H]2C2CCCN21` (stereo not given in full): the fluorescence artifact activation was 1.82%.

For `CC(=O)C1=C(C)N(CC2CC2)C(=O)N[C@H]1c1ccc(Br)cc1`, the fluorescence artifact activation was 36.6% (active).

For the compound `CCN(CC)C(=O)C1CCC(CNS(=O)(=O)c2cccc3cccnc23)CC1` (stereo not given), the fluorescence artifact activation was -0.02%.

Take `Cc1ccccc1-n1c(O)c(/C=C/C=Nc2ccccc2)c(=O)[nH]c1=O`: the fluorescence artifact activation was 2.27%.

For the compound `COC(=O)c1cc2c(=O)c3ccccc3oc2nc1/C=C/N(C)C`, the fluorescence artifact activation is 0.12%.

Take `N#CC1=C(N)OC2=C(CC/C2=C\c2ccccc2Cl)C1c1ccccc1Cl` (stereo not given): the fluorescence artifact activation was 125% (active).

Take `COc1ccc(OC)c(C2C3CN(C(C)C)CC=C3C(C#N)=C(N)C2(C#N)C#N)c1` (stereo not given): the fluorescence artifact activation is 1.64%.

For `COc1ccc(/C=N/NC(=O)Cn2c(Cc3ccc(OC)c(OC)c3)nc3ccccc32)cc1`, the fluorescence artifact activation was 1.63%.

Consider `COc1cc(/C=C/C(=O)c2ccc3c(c2)OCO3)cc(Cl)c1O`, for which the fluorescence artifact activation is 1.66%.

On to `Cc1ccc(S(=O)(=O)NC(C)(C)CN2CCC(Cc3ccccc3)CC2)cc1`, for which the fluorescence artifact activation was 3.9%.

Consider `CN1c2ccccc2C(O)=C(C(=S)Nc2ccc(F)c(Cl)c2)S1(=O)=O`, for which the fluorescence artifact activation is 13.6% (active).

On to `Cc1nn(-c2ccccc2)c(Cl)c1C(=O)NC1CCCCC1`, for which the fluorescence artifact activation is 4.56%.

Turning to `Cc1sc(NC(=O)CSc2nnc(C(C)C)n2C)c(C#N)c1C`, the fluorescence artifact activation is 21.9% (active).

On to `CC1(c2ccc(OC(F)F)cc2)NC(=O)N(CC(=O)Nc2ccc(F)cc2)C1=O` (stereo not given), for which the fluorescence artifact activation is 0%.

As for `O=C(CN1C(=O)NC2(CCCCC2)C1=O)Nc1ccccc1Cl`, the fluorescence artifact activation was 0.05%.

In the case of `Cc1ccc(NC(=O)Nc2ccc(F)cc2)cc1Cl`, the fluorescence artifact activation is 4.13%.

`Fc1ccc(C2=CC(c3ccc(Br)o3)n3ncnc3N2)cc1` (stereo not given): the fluorescence artifact activation was 0.34%.

As to `C/C=C/c1ccc(OCCCNCC(C)O)c(OC)c1` (stereo not given), the fluorescence artifact activation is 112% (active).

For the compound `N#CC1CC(c2ccc([N+](=O)[O-])cc2)=NN1c1ccc([N+](=O)[O-])cc1` (stereo not given), the fluorescence artifact activation is 0.52%.

As to `CC(=O)c1ccc2c(c1)c(C#N)c1ccccc1[n+]2[O-]`, the fluorescence artifact activation was 57.1% (active).

Consider `O=C(CSc1nnc(-c2ccco2)o1)NC1CCCCC1`, for which the fluorescence artifact activation was -0.05%.

For the compound `CCn1cc([N+](=O)[O-])c(C(=O)Nc2ccn(Cc3ccccc3)n2)n1`, the fluorescence artifact activation was 1.63%.

Regarding `COc1cccc2c1C(=O)c1c(O)c3c(c(O)c1C2=O)CC(O)(C(C)=O)CC3OC1CC(N(C)C)C(O)C(C)O1` (stereo not given), the fluorescence artifact activation was 0%.

Turning to `O=C(Nc1cnn(Cc2c(Cl)cccc2Cl)c1)C(c1ccccc1)c1ccccc1`, the fluorescence artifact activation was -0.07%.

In the case of `CCN(CC)c1ccc(/C=C(/C#N)C(=O)NCc2ccccc2)o1`, the fluorescence artifact activation is 0.1%.

Regarding `NC(=O)[C@@H]1CCCNc2c(I)cc([N+](=O)[O-])cc2C(=O)N[C@@H](CCC(=O)O)C(=O)N[C@@H](CO)C(=O)N1`, the fluorescence artifact activation was 0%.

Take `O=C(O)c1cccc([N+](=O)[O-])c1C(=O)Nc1cccc2ccccc12`: the fluorescence artifact activation was 1.51%.

As to `CCCNC(=O)C12CCC(C)(C(=O)C1Br)C2(C)C` (stereo not given), the fluorescence artifact activation was 0.01%.

For the compound `CN(C)c1ccc(/C=N/NC(=O)c2cnc3ccccc3c2)cc1`, the fluorescence artifact activation was 0.02%.

Regarding `O=C1c2ccccc2-c2c1cccc2C(=O)N1CCCCCC1`, the fluorescence artifact activation was 0.15%.

For `Cc1cc2c(cc1S(=O)(=O)CCC(=O)NCCc1ccccc1)OCC(=O)N2`, the fluorescence artifact activation was 11.3%.

For `CCOc1ccc(C2CC(c3c(O)c4ccccc4oc3=O)=NN2c2ccccc2)cc1OC` (stereo not given), the fluorescence artifact activation is 5.17%.

On to `CN(Cc1ccccc1)C(=O)N1CCOCC1`, for which the fluorescence artifact activation is 0.11%.

Regarding `COc1ccc(OC)c(C2=C/C(=C/c3ccccn3)C(=O)O2)c1`, the fluorescence artifact activation is 0.07%.

As for `CCOc1ccc(NC(=O)c2cccc(OC(=S)N3CCOCC3)c2)cc1`, the fluorescence artifact activation is 0%.

Turning to `O=C(CCC1CCCN(C(=O)c2ccncc2)C1)NCc1ccc(F)c(F)c1` (stereo not given), the fluorescence artifact activation is 0.02%.

Regarding `O=[N+]([O-])c1ccc(NN=Cc2cccc3ccccc23)nc1`, the fluorescence artifact activation is 7.52%.

With `COc1ccccc1C(=O)Nc1ccc(OC(C)C(=O)N2CCOCC2)cc1` (stereo not given), the fluorescence artifact activation is 822% (active).
